Results from ChEMBL document CHEMBL1133812, “Small molecule somatostatin receptor subtype-2 antagonists” (Bioorg Med Chem Lett, 2001).
Where a SMILES comes first, the peptide text is derived from it. [ ]: non-standard residue; d: D form. The star is where a group is joined. Phe(3-F) = N[C@@H](Cc1cccc(F)c1)C(=O)O; Tos = Cc1ccc(S(=O)(=O)*)cc1

Experiments:
[1] = target: Somatostatin receptor type 2 (Homo sapiens, UniProt P30874); assay: Antagonistic activity towards sst2 receptor in GH4C1 cells a concentration of 1-2 x 10e6/mL incubated for 20 minutes; assay type: functional, cell-based, GH4-C1
How it was run: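 GH4C1 pituitary cells (1–2×10⁶/mL) exposed to compound dose-titrations with 100 nM VIP plus 10 nM somatostatin 14, 20 min at 37 °C. cAMP content read against cAMP standards in adenylyl cyclase activation plates. Antagonism scored as a cAMP rise over VIP+somatostatin control wells. Values from single experiments or means of 2–4 replicate experiments.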

[2] = target: Somatostatin receptor type 2 (Sus scrofa); assay: Inhibitory concentration towards binding of sst2 receptor using [125I]somatostatin as radioligand in Neuro2A cells

Chain of Somatostatin receptor type 2 (P30874 whole entry): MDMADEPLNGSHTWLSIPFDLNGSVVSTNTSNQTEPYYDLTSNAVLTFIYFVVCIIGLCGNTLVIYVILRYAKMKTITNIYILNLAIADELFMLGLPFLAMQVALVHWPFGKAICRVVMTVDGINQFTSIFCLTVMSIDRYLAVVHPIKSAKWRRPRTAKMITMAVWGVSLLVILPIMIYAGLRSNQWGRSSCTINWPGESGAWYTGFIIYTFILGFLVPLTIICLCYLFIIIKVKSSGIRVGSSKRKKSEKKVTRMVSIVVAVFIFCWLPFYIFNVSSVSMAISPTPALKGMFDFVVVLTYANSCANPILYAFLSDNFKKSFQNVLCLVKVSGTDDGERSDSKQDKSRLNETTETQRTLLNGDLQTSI

IC50 ([1]; gh4-c1)	IC50 ([2]; neuro2a)	IC50 [1]	IC50 [2]	SMILES
270 nM	4.1 nM			CC(C)(C)C1N[C@H](C(=O)NC(Cc2cccc3ccccc23)C(N)=O)CSSC[C@@H](NC(=O)C(N)Cc2cccc(F)c2)C(=O)NC(Cc2cccnc2)C(=O)N[C@@H](Cc2c[nH]c3ccccc23)C(=O)N[C@@H](CCCCN)C1=O (stereo partly drawn)
		67 nM	4.4 nM	Cc1ccc(C(=O)N2CCN(C(=O)N[C@H](Cc3c[nH]c4ccccc34)C(=O)N[C@@H](CCCCN)C(=O)OC(C)(C)C)CC2)cc1
		1600 nM	6.9 nM	CC(C)(C)OC(=O)[C@H](CCCCN)NC(=O)[C@@H](Cc1c[nH]c2ccccc12)NC(=O)N1CCN(C(=O)c2ccccc2)CC1
		1200 nM	85 nM	CC(C)(C)OC(=O)[C@H](CCCCN)NC(=O)[C@H](Cc1c[nH]c2ccccc12)NC(=O)c1ccc(-c2ccccc2)cc1
		6500 nM	> 2000 nM	COC(=O)[C@H](CCCN=C(N)N)NC(=O)[C@H](Cc1cccc(F)c1)NS(=O)(=O)c1ccc(C)cc1 (Tos-[Phe(3-F)]-Arg-OMe)
		7700 nM	9.2 nM	Cc1ccc(S(=O)(=O)N2CCN(C(=O)N[C@H](Cc3c[nH]c4ccccc34)C(=O)N[C@@H](CCCCN)C(=O)OC(C)(C)C)CC2)cc1
		120 nM	3.2 nM	CC(C)(C)OC(=O)[C@H](CCCCN)NC(=O)[C@@H](Cc1c[nH]c2ccccc12)NC(=O)C1CCN(S(=O)(=O)c2ccccc2)CC1
		6.5 nM	0.26 nM	CC(C)(C)OC(=O)[C@H](CCCCN)NC(=O)[C@@H](Cc1c[nH]c2ccccc12)NC(=O)N1CCC(n2c(=O)[nH]c3ccccc32)CC1
		29 nM	2.9 nM	CC(C)(C)OC(=O)[C@H](CCCCN)NC(=O)[C@@H](Cc1c[nH]c2ccccc12)NC(=O)N1CCN(S(=O)(=O)c2ccccc2)CC1
